Consider 1 molecule from ChEMBL document CHEMBL1148497 (Bioorg Med Chem Lett, 2006).

Data set [1] relates to Mus musculus. The data set can be described thus: Toxicity in BALB/c mouse at 0.5 mg/kg, ip. The class given is organism-based. Also noted: dose 0.5 mg/kg, route intraperitoneal. As to conditions: in vivo.
The next data set has as its system HPAC. Put plainly: Cytotoxicity against human HPAC cell line. Format: functional, cell-based. Summed up: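 Human pancreatic ductal carcinoma HPAC cells grown in 1:1 DMEM/Ham's F-12 with 10% FBS at 37 °C, seeded at 2 × 10^3 cells/well. After 24 h, compounds were added from DMSO stocks (final DMSO 0.1%) for 72 h. WST-1 was then added for 3 h at 37 °C and absorbance read at 450 nm.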

For data set [2], the system named is Mus musculus. The data set can be described thus: Hepatic toxicity in BALB/c mouse at 0.5 mg/kg, ip. Format: organism-based. Also noted: dose 0.5 mg/kg, route intraperitoneal. To be noted: in vivo.

The IC50 is the concentration needed to halve the response being measured. Higher therefore signals weaker potency. Consider `CCC(=C/[C@H](C)C/C=C/C(C)=C/[C@@H](CO)C(=O)[C@@H](C)[C@H](O)[C@@H](C)C/C(C)=C/C(=O)O)/C=C/[C@H]1CC(C)=CC(=O)O1`, for which the Activity entry in the data set with Mus musculus [1] and with Mus musculus [2] was “Non-toxic” throughout. This molecule also yielded an IC50 in the data set with HPAC of 0.309 nM.
